Source: PubChem BioAssay
MsrA inh: bovine MsrA inhibition | purified bovine MsrA, absorbance read-out | hit rate 0.75% among 360,000 | inhibition, % at 15.5 µM
MIN6 prolif: MIN6 beta-cell proliferation induction. MIN6 cells proliferation, ATPlite luminescence, 48 h; cells starved in 0.2% serum; 100% = growth in 10% serum. proliferation, % at 10 µM. hit rate 0.29% among 330,000;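 active = compounds whose signal lies at least 3.5 SD above the mean of all wells on their plate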
SKN-1 block: C. elegans SKN-1 inhibition. inhibition, % at 21.8 µM. AID 624304. C. elegans VP596 Pgst-4::GFP/RFP ratio, acrylamide-induced, 24 h. hit rate 0.49% among 360,000;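 active = interference check ratio from 0.5 to 1.5 plus GFP to RFP signal ratio inhibition reaching or exceeding a fixed threshold, cut at about 30% in these data, passing the limit was not always enough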
MT1-MMP act inh: MT1-MMP (human) activation inhibition; P50281; HT1080 RFP-PRO-GFP cells, GFP/RFP ratio fluorescence, overnight; percent of plate control window, DMSO zero; GFP/RFP ratio change, % at 20 µM; hit rate 0.061% among 360,000;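 active = GFP/RFP ratio change of at least 30% with cell ATP level not reduced by more than half and red fluorescence within 50% of control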
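Test system: HT1080 cells expressing an RFP-PRO-GFP fluorescent reporter construct / Compound dosing: single-point 20 µM compound, 1% DMSO / Schedule: cells overnight before dosing, compound overnight, 37 °C, 5% CO2 / Evaluation: GFP/RFP fluorescence ratio / Control set: DMSO and RFP-L50D-GFP cell wells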
bovine MsrA act: activators of bovine methionine sulfoxide reductase A. purified bovine MsrA, absorbance read-out. hit rate 0.3% among 360,000. activation, % at 10.6 µM; in the data active = activation above about 7.5%
DAGLB inhibitor: blocks human DAGLB lipase activity; Q8NCG7; inhibition, % at 5.17 µM; AID 504411; HEK293T DAGLB membrane lysate, EnzChek fluorogenic substrate; hit rate 0.059% among 340,000; in the data active = inhibition above about 34%
Target sequence (Q8NCG7 whole entry, looked up): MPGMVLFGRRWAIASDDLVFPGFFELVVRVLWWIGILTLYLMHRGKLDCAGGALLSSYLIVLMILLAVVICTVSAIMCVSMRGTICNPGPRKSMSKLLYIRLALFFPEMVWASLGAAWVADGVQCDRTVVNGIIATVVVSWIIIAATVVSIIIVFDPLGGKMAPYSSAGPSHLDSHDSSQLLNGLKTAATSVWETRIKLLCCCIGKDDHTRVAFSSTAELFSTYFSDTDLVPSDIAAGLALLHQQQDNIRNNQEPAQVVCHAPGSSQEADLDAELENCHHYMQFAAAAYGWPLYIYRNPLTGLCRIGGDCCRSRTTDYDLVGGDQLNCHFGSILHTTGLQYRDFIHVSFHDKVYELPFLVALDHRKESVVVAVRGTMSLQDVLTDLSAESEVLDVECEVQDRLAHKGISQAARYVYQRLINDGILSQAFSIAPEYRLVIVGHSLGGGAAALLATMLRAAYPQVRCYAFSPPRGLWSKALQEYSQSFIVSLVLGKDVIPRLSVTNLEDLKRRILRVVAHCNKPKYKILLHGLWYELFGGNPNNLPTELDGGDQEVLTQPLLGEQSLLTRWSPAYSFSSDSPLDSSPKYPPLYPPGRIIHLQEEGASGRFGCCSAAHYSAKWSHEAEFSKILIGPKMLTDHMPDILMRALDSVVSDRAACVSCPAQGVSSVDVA
MsrA activ conf: confirmation of bovine methionine sulfoxide reductase A activators | shares compounds with bovine MsrA act | activation, % at 10.6 µM | purified bovine MsrA, absorbance read-out | hit rate 12% among 1,000; in the data active = activation above about 4%;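 note: enzyme coupled to thioredoxin and thioredoxin reductase with NADPH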
MT1-MMP conf: MT1-MMP (human) activation inhibition, single-concentration validation. AID 652235. HT1080 RFP-PRO-GFP cells, GFP and RFP fluorescence ratio, overnight. inhibition, % at 20 µM. shares compounds with MT1-MMP act inh. hit rate 10% among 200;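 active = inhibition of at least 50% in the primary cell screen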
MsrA conf: confirmation of bovine MsrA inhibitors; shares compounds with MsrA inh; inhibition, % at 15.5 µM; AID 651822; purified bovine MsrA, absorbance read-out; hit rate 41% among 2,300;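 note: coupled to thioredoxin reductase with NADPH and selenocystamine and DMSO as substrate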
Large screens that a line does not name were inactive (follow-up assays come after a bar, where shown). Compounds with a hit are over-represented: about 1.8% of the library has one in this group of screens. Cut-off read from the data, not from the text of the source, unless noted: active = inhibition above about 4.5%; inactive = the rest.

C[N+]1(C)C2CC(OC(=O)C(CO)c3ccccc3)CC1C1OC12 (stereo not drawn)	none
O=C(NCCN1CCOCC1)c1ccc(Cl)nc1	none
CCOP(=O)(CCP(=O)(OCC)OCC)OCC.C[CH2][Sn]([Cl])([Cl])[CH2]C	MsrA inh 56 (no result: MIN6 prolif) | MsrA conf 51
N#C/C(=C\c1ccc(O)cc1)C(=O)O (tested in a mixture with another compound)	MsrA inh 4.7 (no result: MIN6 prolif) | MsrA conf inactive
CN1CCCC1c1ccc(=O)[nH]c1 (stereo not drawn)	none (no result: MIN6 prolif)
ClCCN(CCCl)c1ccc(C=NNc2ncccn2)cc1	MsrA inh 6.2 (no result: MIN6 prolif) | MsrA conf 7.4
CCOc1cccc(CNCCc2c(C)[nH]c3ccc(OC(F)(F)F)cc23)c1O	none
C(#CCN1CCCC1)CN1CCCC1	none
CCC12CCN(CC3(O)CC3)C(Cc3ccc(O)cc31)C2(C)C (stereo not drawn)	none (no result: MIN6 prolif, SKN-1 block, MT1-MMP act inh, bovine MsrA act, DAGLB inhibitor)
O=C(NN=Cc1ccc(N(CCCl)CCCl)cc1)c1cc(=O)[nH]c(=O)[nH]1	none (no result: MIN6 prolif)
COC(=O)C1C(c2ccc(F)cc2)CC2CCC1N2C (stereo not drawn)	none (no result: MIN6 prolif, SKN-1 block, MT1-MMP act inh, bovine MsrA act, DAGLB inhibitor)
Cc1ccc(-n2c(O)c(C=NCCN3CCNCC3)c(=O)[nH]c2=S)cc1	MsrA inh 4.6
C[C@@H]1CN([C@H](C)CO)C(=O)CCCn2nncc2CO[C@@H]1CN(C)C(=O)Oc1ccccc1	none (no result: MIN6 prolif)
N#Cc1ncc(N=Cc2ccc(N(CCCl)CCCl)cc2)s1	MsrA inh 5.0 (no result: MIN6 prolif) | MsrA conf 6.2
Cc1cccc(-n2c(/C=C/c3ccccn3)nc3ccccc3c2=O)c1	none
CC(C)n1c(=O)c(C=Nc2ccc(F)cc2)c(O)n(Cc2ccco2)c1=O	MsrA inh 5.7 | MsrA conf inactive
Cc1cc(N(CCCl)CCCl)ccc1C=NNC(=O)c1cccnc1	MsrA inh 5.3 (no result: MIN6 prolif) | MsrA conf inactive
CC(C)CCOC(=O)c1c(N)n(CC2CCCO2)c2nc3ccccc3nc12 (stereo not drawn)	none
O=C(CF)NC(Nc1cccc2cccnc12)C(Cl)(Cl)Cl (stereo not drawn)	MT1-MMP act inh 49 | MT1-MMP conf inactive
COc1ccc(CC(=O)C2C(=O)N(C)c3ccccc32)cc1OC (stereo not drawn)	MsrA inh 4.9 (no result: MIN6 prolif) | MsrA conf inactive
COc1ccc(Cn2c(O)c(/C=N/NC(=O)c3ccccc3O)c(=O)[nH]c2=O)cc1	MsrA inh 6.2 | MsrA conf 5.4
COc1cc2c(c(OC)c1OC)-c1ccc(C(=O)O)cc1[C@@H](NC(C)=O)CC2	bovine MsrA act 19 | MsrA activ conf inactive
CCOc1ccc2nc(N=Nc3c(O)[nH]c(=O)[nH]c3=O)sc2c1	none
CCCc1nc2ccccc2c(=O)n1-c1ccc(OC)cc1	SKN-1 block 37
CCN(CC)c1ccc(C=C2C(=O)N(C)C(=S)N(C)C2=O)o1	SKN-1 block 38
O=C(N/N=C/c1c(O)n(CCc2ccc(F)cc2)c(=O)[nH]c1=O)c1ccccc1	none (no result: DAGLB inhibitor)
CCN(CC)c1ccc(N=Cc2c(O)n(-c3ccccc3C)c(=O)[nH]c2=O)cc1	none
CCOC(=O)c1cc(C(O)(C(=O)OC)C(F)(F)F)c(/N=C/N(C)C)o1 (stereo not drawn)	MsrA inh 6.8 | MsrA conf inactive
O=C(N/N=C/c1c(O)n(CCc2ccccc2)c(=O)[nH]c1=O)c1ccccc1O	MsrA inh 4.9 | MsrA conf inactive
CC1CCCC(NC(=O)COC(=O)c2cn(C)c3ccccc23)C1C (stereo not drawn)	none
CC[n+]1c(-c2ccccc2)c2cc(N)ccc2c2ccc(N)cc21	MsrA inh 44, bovine MsrA act 9.2 (no result: MIN6 prolif) | MsrA activ conf inactive | MsrA conf 49
CCn1nc(/C=C/c2ccccc2)nc2c(=O)n(C)c(=O)nc1-2	MsrA inh 5.3 (no result: DAGLB inhibitor) | MsrA conf 4.6
C=C1C2[C@H](OC(C)=O)[C@@H]3CC(=O)[C@]4(C)OC[C@@]3(C)[C@@]4(O)[C@@H](OC(C)=O)[C@H](OC(C)=O)[C@@]2(COC(=O)c2ccccc2)[C@@H](OC(C)=O)C[C@@H]1O (stereo partly drawn)	none
O=C(Cc1cc(=O)oc2cc(O)ccc12)NN=Cc1ccc(N(CCCl)CCCl)cc1	MsrA inh 7.3 (no result: MIN6 prolif) | MsrA conf 6.1
COC(=O)C1=C(c2ccc(-c3ccccc3)c(F)c2)C[C@@H]2CC[C@H]1N2C(=O)NCc1cccc2ccccc12	none
CC/C(=N\NC(=O)c1ccccc1Cl)c1c(O)n(C2CCCCC2)c(=O)[nH]c1=O	none
COC(=O)C1=C(c2ccc(F)cc2OCc2ccccc2)C[C@@H]2CC[C@H]1N2C(=O)NC1CC1	none
O=C(CCN1CCOCC1)NCC(=O)Nc1ccc(Br)cc1C(=O)c1ccccc1	bovine MsrA act 7.8 | MsrA activ conf inactive
CC1NC(=O)NC(=O)C1Br (stereo not drawn)	none (no result: MIN6 prolif)
Cc1ccc(-n2c(O)c(C=Nc3ccc(S(N)(=O)=O)cc3)c(=O)[nH]c2=O)cc1	none
C/C1=C\[C@@H](C)C/C=C/[C@H]2[C@@H]3O[C@]3(C)[C@@H](C)[C@H]3[C@H](Cc4c[nH]c5ccccc45)NC(=O)[C@]32C(=O)/C=C/C(=O)[C@@H]1O	bovine MsrA act 8.1 (no result: MsrA inh)
O=[N+]([O-])/C=C/c1c(Cl)cccc1Cl	none (no result: MIN6 prolif)
CC(NC(=O)N1CC1(C)C)c1ccccc1 (stereo not drawn)	none (no result: MIN6 prolif)
Cc1c(N=Cc2c(O)n(Cc3ccc(F)cc3)c(=O)[nH]c2=O)c(=O)n(-c2ccccc2)n1C	MsrA inh 4.9 | MsrA conf inactive
CN1C(=O)NC(=O)C2(CCCC2)C1=O	none (no result: MIN6 prolif)
COc1ccc(CN2Cc3cnnn3-c3ccccc3C2C)cc1 (stereo not drawn)	none (no result: MIN6 prolif)
COc1cc(/C=C/[N+](=O)[O-])ccc1O	MsrA inh 5.5 | MsrA conf 4.7
CCOc1cc(C=O)ccc1O	MsrA inh 4.6
CC[n+]1c(/C=C/N(C)c2ccccc2)sc2ccc(Cl)cc21	MT1-MMP act inh 52 | MT1-MMP conf inactive
Cc1ccccc1-n1c(O)c(C=Nc2ccc3c(c2)OCO3)c(=O)[nH]c1=O	MsrA inh 4.7 | MsrA conf inactive
C=CCn1c(O)c(/C=C/C=Nc2ccccc2)c(=O)[nH]c1=O	MsrA inh 5.7 | MsrA conf inactive
O=C(Cc1ccccc1F)N1CCN(CC(=O)N2CCCC2)CC1	none
